Results: ChEMBL document CHEMBL1944511, “Bakuchiol derivatives as novel and potent cytotoxic agents: a report” (Eur J Med Chem, 2012)

What was measured:
IMR-32 [1] = experiment: Growth inhibition of human IMR32 cells at 10 uM after 48 hrs by sulpharhodamine B assay; type: functional; conditions: IMR-32, 48 h, read-out: GI
In short: (§1)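 This is the SRB protein-stain assay on adherent cells in RPMI-1640/MEM with 10% FCS. Each compound in DMSO (vehicle <0.2%) was applied at a single fixed concentration for 48 h. Cells were fixed with TCA and stained with SRB, and the dye was solubilised in Tris and read at 570/620 nm. Percent growth inhibition is relative to vehicle-treated controls, reported as mean ± SD of three experiments run in triplicate.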

MCF7 [2] = experiment: Growth inhibition of human MCF7 cells at 50 uM after 48 hrs by sulpharhodamine B assay; type: functional; conditions: MCF7, 48 h, read-out: GI; in short: as §1
HEp-2 [3] = experiment: Cytotoxicity against human Hep2 cells after 48 hrs by sulpharhodamine B assay; type: functional, cell-based; conditions: HEp-2, 48 h
In short: (§2)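 Cells were grown in RPMI-1640/MEM with 10% FCS and penicillin/streptomycin at 37 °C under 5% CO2, then seeded and left to adhere overnight. Analogs in DMSO (vehicle <0.2%) were added at several concentrations for 48 h. Cells were fixed with cold 50% TCA, stained with 0.4% SRB in 1% acetic acid, solubilised in 10 mM Tris, and read at OD 570/620 nm. IC50 came from non-linear regression.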

PC-3 [4] = experiment: Cytotoxicity against human PC3 cells after 48 hrs by sulpharhodamine B assay; type: functional, cell-based; conditions: PC-3, 48 h; in short: as §2
THP-1 [5] = experiment: Growth inhibition of human THP1 cells at 10 uM after 48 hrs by sulpharhodamine B assay; type: functional; conditions: THP-1, 48 h, read-out: GI
In short: (§3)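 Cells grown in RPMI-1640/MEM with 10% FCS, penicillin/streptomycin, 37 °C, 5% CO2. Seeded in 96-well plates, allowed to adhere overnight, then exposed 48 h to analogs in DMSO (vehicle <0.2% in controls). TCA-fixed, stained with 0.4% SRB in 1% acetic acid, dye solubilized in 10 mM Tris base, OD 570 nm (ref 620 nm). Mean ± SD of three experiments run in triplicate.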

THP-1 [6] = experiment: Growth inhibition of human THP1 cells at 30 uM after 48 hrs by sulpharhodamine B assay; type: functional; conditions: THP-1, 48 h, read-out: GI; in short: as §3
DU-145 [7] = experiment: Growth inhibition of human DU145 cells at 10 uM after 48 hrs by sulpharhodamine B assay; type: functional; conditions: DU-145, 48 h, read-out: GI; in short: as §1
MCF7 [8] = experiment: Growth inhibition of human MCF7 cells at 10 uM after 48 hrs by sulpharhodamine B assay; type: functional; conditions: MCF7, 48 h, read-out: GI; in short: as §1
PC-3 [9] = experiment: Growth inhibition of human PC3 cells at 10 uM after 48 hrs by sulpharhodamine B assay; type: functional; conditions: PC-3, 48 h, read-out: GI; in short: as §1
PC-3 [10] = experiment: Growth inhibition of human PC3 cells at 30 uM after 48 hrs by sulpharhodamine B assay; type: functional; conditions: PC-3, 48 h, read-out: GI; in short: as §3
THP-1 [11] = experiment: Cytotoxicity against human THP1 cells after 48 hrs by sulpharhodamine B assay; type: functional, cell-based; conditions: THP-1, 48 h; in short: as §2
HEp-2 [12] = experiment: Growth inhibition of human Hep2 cells at 5 uM after 48 hrs by sulpharhodamine B assay; type: functional; conditions: HEp-2, 48 h, read-out: GI; in short: as §1
THP-1 [13] = experiment: Growth inhibition of human THP1 cells at 20 uM after 48 hrs by sulpharhodamine B assay; type: functional; conditions: THP-1, 48 h, read-out: GI; in short: as §3
A549 [14] = experiment: Growth inhibition of human A549 cells at 30 uM after 48 hrs by sulpharhodamine B assay; type: functional; conditions: A549, 48 h, read-out: GI; in short: as §1
HCT-15 [15] = experiment: Growth inhibition of human HCT15 cells at 5 uM after 48 hrs by sulpharhodamine B assay; type: functional; conditions: HCT-15, 48 h, read-out: GI; in short: as §1
PC-3 [16] = experiment: Growth inhibition of human PC3 cells at 20 uM after 48 hrs by sulpharhodamine B assay; type: functional; conditions: PC-3, 48 h, read-out: GI; in short: as §1
HCT-15 [17] = experiment: Cytotoxicity against human HCT15 cells after 48 hrs by sulpharhodamine B assay; type: functional, cell-based; conditions: HCT-15, 48 h; in short: as §2
A549 [18] = experiment: Cytotoxicity against human A549 cells after 48 hrs by sulpharhodamine B assay; type: functional, cell-based; conditions: A549, 48 h; in short: as §2
HeLa [19] = experiment: Growth inhibition of human HeLa cells at 30 uM after 48 hrs by sulpharhodamine B assay; type: functional; conditions: read-out: GI; in short: as §1
HeLa [20] = experiment: Growth inhibition of human HeLa cells at 50 uM after 48 hrs by sulpharhodamine B assay; type: functional; conditions: read-out: GI; in short: as §1
HEp-2 [21] = experiment: Growth inhibition of human Hep2 cells at 10 uM after 48 hrs by sulpharhodamine B assay; type: functional; conditions: HEp-2, 48 h, read-out: GI; in short: as §1
OVCAR-5 [22] = experiment: Growth inhibition of human OVCAR5 cells at 30 uM after 48 hrs by sulpharhodamine B assay; type: functional; conditions: OVCAR-5, 48 h, read-out: GI; in short: as §1
HEp-2 [23] = experiment: Growth inhibition of human Hep2 cells at 20 uM after 48 hrs by sulpharhodamine B assay; type: functional; conditions: HEp-2, 48 h, read-out: GI; in short: as §1
THP-1 [24] = experiment: Growth inhibition of human THP1 cells at 5 uM after 48 hrs by sulpharhodamine B assay; type: functional; conditions: THP-1, 48 h, read-out: GI; in short: as §3
MCF7 [25] = experiment: Cytotoxicity against human MCF7 cells after 48 hrs by sulpharhodamine B assay; type: functional, cell-based; conditions: MCF7, 48 h; in short: as §2
A549 [26] = experiment: Growth inhibition of human A549 cells at 20 uM after 48 hrs by sulpharhodamine B assay; type: functional; conditions: A549, 48 h, read-out: GI; in short: as §1
PC-3 [27] = experiment: Growth inhibition of human PC3 cells at 50 uM after 48 hrs by sulpharhodamine B assay; type: functional; conditions: PC-3, 48 h, read-out: GI; in short: as §3
IMR-32 [28] = experiment: Growth inhibition of human IMR32 cells at 20 uM after 48 hrs by sulpharhodamine B assay; type: functional; conditions: IMR-32, 48 h, read-out: GI; in short: as §1
SF-295 = experiment: Cytotoxicity against human SF295 cells after 48 hrs by sulpharhodamine B assay; type: functional, cell-based; conditions: SF-295, 48 h; in short: as §2
IMR-32 [29] = experiment: Growth inhibition of human IMR32 cells at 5 uM after 48 hrs by sulpharhodamine B assay; type: functional; conditions: IMR-32, 48 h, read-out: GI; in short: as §1
MCF7 [30] = experiment: Growth inhibition of human MCF7 cells at 20 uM after 48 hrs by sulpharhodamine B assay; type: functional; conditions: MCF7, 48 h, read-out: GI; in short: as §1
OVCAR-5 [31] = experiment: Growth inhibition of human OVCAR5 cells at 50 uM after 48 hrs by sulpharhodamine B assay; type: functional; conditions: OVCAR-5, 48 h, read-out: GI; in short: as §1
A549 [32] = experiment: Growth inhibition of human A549 cells at 10 uM after 48 hrs by sulpharhodamine B assay; type: functional; conditions: A549, 48 h, read-out: GI; in short: as §1
DU-145 [33] = experiment: Growth inhibition of human DU145 cells at 20 uM after 48 hrs by sulpharhodamine B assay; type: functional; conditions: DU-145, 48 h, read-out: GI; in short: as §1
IMR-32 [34] = experiment: Growth inhibition of human IMR32 cells at 30 uM after 48 hrs by sulpharhodamine B assay; type: functional; conditions: IMR-32, 48 h, read-out: GI; in short: as §1
DU-145 [35] = experiment: Growth inhibition of human DU145 cells at 5 uM after 48 hrs by sulpharhodamine B assay; type: functional; conditions: DU-145, 48 h, read-out: GI; in short: as §1
HCT-15 [36] = experiment: Growth inhibition of human HCT15 cells at 10 uM after 48 hrs by sulpharhodamine B assay; type: functional; conditions: HCT-15, 48 h, read-out: GI; in short: as §1
HEp-2 [37] = experiment: Growth inhibition of human Hep2 cells at 50 uM after 48 hrs by sulpharhodamine B assay; type: functional; conditions: HEp-2, 48 h, read-out: GI; in short: as §1
HCT-15 [38] = experiment: Growth inhibition of human HCT15 cells at 20 uM after 48 hrs by sulpharhodamine B assay; type: functional; conditions: HCT-15, 48 h, read-out: GI; in short: as §1
MCF7 [39] = experiment: Growth inhibition of human MCF7 cells at 5 uM after 48 hrs by sulpharhodamine B assay; type: functional; conditions: MCF7, 48 h, read-out: GI; in short: as §1
THP-1 [40] = experiment: Growth inhibition of human THP1 cells at 50 uM after 48 hrs by sulpharhodamine B assay; type: functional; conditions: THP-1, 48 h, read-out: GI; in short: as §3
DU-145 [41] = experiment: Cytotoxicity against human DU145 cells after 48 hrs by sulpharhodamine B assay; type: functional, cell-based; conditions: DU-145, 48 h; in short: as §2
A549 [42] = experiment: Growth inhibition of human A549 cells at 50 uM after 48 hrs by sulpharhodamine B assay; type: functional; conditions: A549, 48 h, read-out: GI; in short: as §1
IMR-32 [43] = experiment: Growth inhibition of human IMR32 cells at 50 uM after 48 hrs by sulpharhodamine B assay; type: functional; conditions: IMR-32, 48 h, read-out: GI; in short: as §1
MCF7 [44] = experiment: Growth inhibition of human MCF7 cells at 30 uM after 48 hrs by sulpharhodamine B assay; type: functional; conditions: MCF7, 48 h, read-out: GI; in short: as §1
A549 [45] = experiment: Growth inhibition of human A549 cells at 5 uM after 48 hrs by sulpharhodamine B assay; type: functional; conditions: A549, 48 h, read-out: GI; in short: as §1
HEp-2 [46] = experiment: Growth inhibition of human Hep2 cells at 30 uM after 48 hrs by sulpharhodamine B assay; type: functional; conditions: HEp-2, 48 h, read-out: GI; in short: as §1
PC-3 [47] = experiment: Growth inhibition of human PC3 cells at 5 uM after 48 hrs by sulpharhodamine B assay; type: functional; conditions: PC-3, 48 h, read-out: GI; in short: as §3

C=C[C@@](C)(/C=C/c1ccc(OC(C)=O)cc1)CCC=C(C)C [ACETYLBAKUCHIOL]
inhibition of growth at 10 µM (IMR-32 [1]): 34% | inhibition of growth at 50 µM (MCF7 [2]): 75% | IC50 (HEp-2 [3]): 20 µM | IC50 (PC-3 [4]): 23 µM | inhibition of growth at 10 µM (THP-1 [5]): 44% | inhibition of growth at 30 µM (THP-1 [6]): 63% | inhibition of growth at 10 µM (DU-145 [7]): 29% | inhibition of growth at 10 µM (MCF7 [8]): 31% | inhibition of growth at 10 µM (PC-3 [9]): 32% | inhibition of growth at 30 µM (PC-3 [10]): 60% | IC50 (THP-1 [11]): 18 µM | inhibition of growth at 5 µM (HEp-2 [12]): 14% | inhibition of growth at 20 µM (THP-1 [13]): 50% | inhibition of growth at 30 µM (A549 [14]): 60% | inhibition of growth at 5 µM (HCT-15 [15]): 31% | inhibition of growth at 20 µM (PC-3 [16]): 45% | IC50 (HCT-15 [17]): 11 µM | IC50 (A549 [18]): 40 µM | inhibition of growth at 30 µM (HeLa [19]): 45% | inhibition of growth at 50 µM (HeLa [20]): 63% | inhibition of growth at 10 µM (HEp-2 [21]): 30% | inhibition of growth at 30 µM (OVCAR-5 [22]): 62% | inhibition of growth at 20 µM (HEp-2 [23]): 46% | inhibition of growth at 5 µM (THP-1 [24]): 34% | IC50 (MCF7 [25]): 25 µM | inhibition of growth at 20 µM (A549 [26]): 1% | inhibition of growth at 50 µM (PC-3 [27]): 67% | inhibition of growth at 20 µM (IMR-32 [28]): 48% | IC50 (SF-295): 8 µM | inhibition of growth at 5 µM (IMR-32 [29]): 27% | inhibition of growth at 20 µM (MCF7 [30]): 44% | inhibition of growth at 50 µM (OVCAR-5 [31]): 71% | inhibition of growth at 10 µM (A549 [32]): 22% | inhibition of growth at 20 µM (DU-145 [33]): 42% | inhibition of growth at 30 µM (IMR-32 [34]): 59% | inhibition of growth at 5 µM (DU-145 [35]): 19% | inhibition of growth at 10 µM (HCT-15 [36]): 46% | inhibition of growth at 50 µM (HEp-2 [37]): 52% | inhibition of growth at 20 µM (HCT-15 [38]): 57% | inhibition of growth at 5 µM (MCF7 [39]): 15% | inhibition of growth at 50 µM (THP-1 [40]): 81% | IC50 (DU-145 [41]): 26 µM | inhibition of growth at 50 µM (A549 [42]): 72% | inhibition of growth at 50 µM (IMR-32 [43]): 71% | inhibition of growth at 30 µM (MCF7 [44]): 56% | inhibition of growth at 5 µM (A549 [45]): 13% | inhibition of growth at 30 µM (HEp-2 [46]): 51% | inhibition of growth at 5 µM (PC-3 [47]): 21%
